The subject of data set [1] is Plasmodium falciparum. The experiment in a line: Antimalarial activity against asexual blood stages of Plasmodium falciparum 3D7 infected in human erythrocytes incubated for 3 days by ELISA. In kind it is functional, organism-based. The following applies: 3D7, 72 h. In outline:
(§1)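 Asexual blood-stage P. falciparum cultured in human erythrocytes; growth measured by HRP2 double-site sandwich ELISA. IC50 values are the mean of two independent double determinations.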
(ELISA stands for enzyme-linked immunosorbent assay.)

Data set [2] has as its system Plasmodium falciparum. The experiment in a line: Antimalarial activity against asexual blood stages of Plasmodium falciparum Dd2 infected in human erythrocytes incubated for 3 days by ELISA. In kind it is functional, organism-based. The following applies: Dd2, 72 h. In outline: as §1
Data set [3] addresses T1, 1-deoxy-D-xylulose 5-phosphate reductoisomerase, apicoplastic (Plasmodium falciparum (isolate 3D7)) (UniProt Q8IKG4).
T1 sequence (whole entry): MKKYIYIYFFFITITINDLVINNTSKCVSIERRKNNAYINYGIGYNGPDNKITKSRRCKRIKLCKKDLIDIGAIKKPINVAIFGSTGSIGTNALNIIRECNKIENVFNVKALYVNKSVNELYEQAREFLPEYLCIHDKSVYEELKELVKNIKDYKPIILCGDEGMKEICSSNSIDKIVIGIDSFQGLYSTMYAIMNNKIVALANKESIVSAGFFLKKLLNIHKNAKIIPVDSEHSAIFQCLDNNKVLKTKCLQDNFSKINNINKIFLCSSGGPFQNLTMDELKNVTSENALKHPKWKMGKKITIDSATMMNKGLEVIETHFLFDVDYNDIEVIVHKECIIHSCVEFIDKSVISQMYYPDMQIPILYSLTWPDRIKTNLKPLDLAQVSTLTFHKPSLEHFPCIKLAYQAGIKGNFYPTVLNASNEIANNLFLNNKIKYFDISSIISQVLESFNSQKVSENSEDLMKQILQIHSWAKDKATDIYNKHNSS
The experiment in a line: Inhibition of recombinant Plasmodium falciparum IspC expressed in Escherichia coli using 1-deoxy-D-xylulose 5-phosphate as substrate preincubated for 7 days followed by substrate addition in presence of Tris HCL at pH 7.6 by photometric assay.

The target of data set [4] is T1, 1-deoxy-D-xylulose 5-phosphate reductoisomerase, apicoplastic (Plasmodium falciparum (isolate 3D7)). The data set can be described thus: Inhibition of recombinant Plasmodium falciparum IspC expressed in Escherichia coli using 1-deoxy-D-xylulose 5-phosphate as substrate preincubated for 2 days followed by substrate addition in presence of Tris HCL at pH 7.6 by photometric assay. In outline: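 Racemate or single enantiomer (0.6–0.7 mM) held in 100 mM Tris-HCl pH 7.6 with 0.02% NaN3 at 22–23 °C. Aliquots taken at 0, 24 and 48 h and frozen at −80 °C. All aliquots then assayed in parallel for IC50 against P. falciparum IspC: 340 nm NADPH read-out with 0.5 mM DXP.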

Data set [5] relates to Pseudomonas aeruginosa. The data set can be described thus: Antimicrobial activity against Pseudomonas aeruginosa ATCC 27853 incubated for 18 hrs by microbroth dilution assay. In kind it is functional. The following applies: ATCC 27853, 18 h. In general terms: Dilution methods test growth across graded concentrations, often in twofold steps.
The test system of data set [6] is Escherichia coli. The data set can be described thus: Antimicrobial activity against Escherichia coli ATCC BAA 2469 incubated for 18 hrs by microbroth dilution assay. To be noted: ATCC BAA 2469, 18 h. In kind it is functional.
Data set [7] deals with T2, 1-deoxy-D-xylulose 5-phosphate reductoisomerase (Escherichia coli, UniProt W8T2T2).
T2 sequence (W8T2T2 whole entry): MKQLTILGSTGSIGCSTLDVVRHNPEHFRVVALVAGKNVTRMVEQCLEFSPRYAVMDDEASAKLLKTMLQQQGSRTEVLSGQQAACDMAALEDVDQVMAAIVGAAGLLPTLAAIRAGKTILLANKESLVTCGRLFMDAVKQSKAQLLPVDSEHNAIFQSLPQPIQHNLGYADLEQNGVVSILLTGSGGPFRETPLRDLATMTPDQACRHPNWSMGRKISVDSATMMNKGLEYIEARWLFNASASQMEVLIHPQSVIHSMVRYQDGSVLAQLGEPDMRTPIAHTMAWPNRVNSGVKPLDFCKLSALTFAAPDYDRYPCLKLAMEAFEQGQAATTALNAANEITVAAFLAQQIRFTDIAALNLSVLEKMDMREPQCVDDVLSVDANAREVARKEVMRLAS
The data set can be described thus: Inhibition of recombinant Escherichia coli IspC expressed in Escherichia coli M15 using 1-deoxy-D-xylulose 5-phosphate as substrate by photometric assay. In outline: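 E. coli IspC, His-tagged, expressed in E. coli M15 pREP4 (IPTG 1 mM, 36 h at 20 °C) and purified by Ni2+-chelate chromatography to about 95% purity. Reaction mix: 100 mM Tris-HCl pH 7.6, 5 mM MnCl2, 5 mM DTT, 0.5 mM NADPH, 0.02 U enzyme. Inhibitor tested as a 1:3 series from 200 to 0.003 µM. Started with 0.5 mM DXP; NADPH consumption read at 340 nm, room temperature. IC50 fitted from at least eight points.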

For data set [8], the target named is T3, 1-deoxy-D-xylulose 5-phosphate reductoisomerase (Mycobacterium tuberculosis, UniProt P9WNS1).
T3 sequence (P9WNS1 whole entry): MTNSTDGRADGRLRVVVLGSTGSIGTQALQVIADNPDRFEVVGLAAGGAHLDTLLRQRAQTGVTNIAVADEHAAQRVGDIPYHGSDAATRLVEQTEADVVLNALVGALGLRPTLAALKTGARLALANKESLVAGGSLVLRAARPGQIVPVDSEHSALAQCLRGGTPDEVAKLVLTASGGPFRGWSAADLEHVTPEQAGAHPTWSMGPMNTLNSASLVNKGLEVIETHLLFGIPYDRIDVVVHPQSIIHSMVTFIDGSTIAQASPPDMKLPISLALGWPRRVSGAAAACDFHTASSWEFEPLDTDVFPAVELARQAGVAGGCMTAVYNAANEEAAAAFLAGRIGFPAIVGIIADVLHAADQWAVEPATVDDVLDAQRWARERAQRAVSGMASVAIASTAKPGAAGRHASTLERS
The experiment in a line: Inhibition of recombinant Mycobacterium tuberculosis IspC expressed in Escherichia coli M15 using 1-deoxy-D-xylulose 5-phosphate as substrate by photometric assay.

Data set [9] relates to HeLa. The experiment in a line: Cytotoxicity against human HeLa cells assessed as reduction in cell viability incubated for 24 hrs by neutral red assay. The class given is cell-based. In outline:
(§2)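 Cytotoxicity on HeLa monolayers quantified spectrophotometrically, given as the mean of two independent double determinations. SI is HeLa IC50 divided by the P. falciparum 3D7 IC50.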

Data set [10] relates to Acinetobacter baumannii. The data set can be described thus: Antimicrobial activity against Acinetobacter baumannii ATCC BAA 1605 incubated for 18 hrs by microbroth dilution assay. The class given is functional. To be noted: ATCC BAA 1605, 18 h.
Data set [11] has as its target T4, 1-deoxy-D-xylulose 5-phosphate reductoisomerase, apicoplastic (Plasmodium falciparum (isolate 3D7), UniProt Q8IKG4).
T4 sequence (Q8IKG4 whole entry): T1 sequence (whole entry)
The experiment in a line: Inhibition of recombinant Plasmodium falciparum IspC expressed in Escherichia coli using 1-deoxy-D-xylulose 5-phosphate as substrate by photometric assay. In outline:
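P. falciparum IspC expressed in E. coli. Reaction mix: 100 mM Tris-HCl pH 7.6, 5 mM MnCl2, 5 mM DTT, 0.5 mM NADPH, 0.02 U enzyme. Inhibitor tested as a 1:3 series from 200 to 0.003 µM. Started with 0.5 mM DXP; read at 340 nm, room temperature. IC50 calculated from at least eight data points; generally two to three independent determinations.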

Data set [12] concerns Klebsiella pneumoniae. The data set can be described thus: Antimicrobial activity against Klebsiella pneumoniae ATCC 13883 incubated for 18 hrs by microbroth dilution assay. To be noted: ATCC 13883, 18 h. In kind it is functional.
The nature of data set [13]: Selectivity index, ratio of IC50 for human HeLa cells to IC50 for Plasmodium falciparum 3D7. In kind it is toxicity. To be noted: read-out: Ratio IC50. The gist of the method:
as §2

In data set [14] the test system is Acinetobacter baumannii. The data set can be described thus: Antimicrobial activity against Acinetobacter baumannii ATCC BAA747 incubated for 18 hrs by microbroth dilution assay. In kind it is functional. To be noted: ATCC BAA747, 18 h.
The subject of data set [15] is Klebsiella pneumoniae. The data set can be described thus: Antimicrobial activity against Klebsiella pneumoniae ATCC 700603 incubated for 18 hrs by microbroth dilution assay. The class given is functional. The following applies: ATCC 700603, 18 h.
Data set [16] relates to Escherichia coli. The data set can be described thus: Antimicrobial activity against Escherichia coli ATCC 25922 incubated for 18 hrs by microbroth dilution assay. The class given is functional. To be noted: ATCC 25922, 18 h.
For data set [17], the system named is Mycobacterium tuberculosis. The experiment in a line: Antimycobacterial activity against Mycobacterium tuberculosis H37Rv incubated for 5 days by resazurin dye based assay. In kind it is functional. To be noted: 120 h. On the technique in general: Resazurin is reduced to fluorescent resorufin, in cell work by metabolically active cells.
A short description of data set [18]: Apparent permeability in human Caco2 cells by LC-MS/MS analysis. The following applies: Caco-2. In kind it is ADME, cell-based. In outline:
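Compound applied to a polarized Caco2 monolayer. Concentrations measured over time by LC-MS/MS in donor medium, acceptor medium and cells; Papp calculated. Atenolol served as a reference compound.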

A short description of data set [19]: Stability of compound in pH 7.6 PBS buffer assessed as parent compound remaining incubated for 72 by HPLC analysis. The class given is physicochemical. The gist of the method: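 Compound dissolved at 1 mg/mL in phosphate buffer pH 7.6 (Ph. Eur.) and shaken at room temperature for 72 h. Samples at 0, 1, 3, 6, 24 and 72 h (n = 3) run by C18 reversed-phase HPLC with an acetonitrile/water gradient containing 0.1% TFA. Decomposition taken from the loss of peak area at 254 nm.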

Active and inactive are the calls of the source. No cut-off for these calls is given here.

The text below walks through data of ChEMBL document CHEMBL4406820, “Novel reverse thia-analogs of fosmidomycin: Synthesis and antiplasmodial activity” (Eur J Med Chem, 2019).

In general, IC50 refers to the concentration that inhibits the measured activity by half. Broadly, the MIC is the lowest concentration that inhibits growth of the organism. Low readings indicate inhibition by little substance, high ones a need for much substance. The term Papp denotes a coefficient for how fast a substance crosses the barrier.

With `CN(O)C(=O)CS[C@H](c1ccccc1)P(=O)(O)O`, the IC50 in [1] and in data set [2] was above 130 µM in each case. For the same compound, the inhibition entry in data set [3] and in data set [4] was “Active” throughout.

In the case of `COc1cc(OC)cc(C(SCC(=O)N(C)O)P(=O)(O)O)c1` (racemic), the MIC in [5], in data set [6], in data set [10], in data set [12], in [14] and in data set [15] was above 100 µM in each case. Besides, the MIC in [16] and in data set [17] was above 100 µM throughout. Further, the IC50 is 0.16 µM in data set [7]; 4.4 µM in data set [8]; 0.16 µM in data set [1]; above 1000 µM in [9]; 0.02 µM in [11]; 0.18 µM in [2]. Moreover, the selectivity ratio in [13] was above 6400.

For `COc1cc(OC)cc(C(SCC(=O)NO)P(=O)(O)O)c1` (racemic), the MIC in [5], in [6], in data set [10], in data set [12], in data set [14] and in data set [15] was above 100 µM in each case. In addition, the MIC in data set [16] and in [17] was above 100 µM throughout. The IC50 is 0.68 µM in data set [7]; 44 µM in [8]; 0.33 µM in data set [1]; above 1000 µM in [9]; 0.024 µM in data set [11]; 0.27 µM in data set [2]. In addition, in data set [13], the selectivity ratio is above 3000.

In the case of `Cc1ccc(C(SCC(=O)NO)P(=O)(O)O)cc1` (racemic), the MIC in [5], in [6], in data set [10], in data set [12], in data set [14] and in data set [15] was above 100 µM each time. Further, the MIC in [16] and in [17] was above 100 µM throughout. Besides, the IC50 in data set [7] was 0.29 µM; in data set [8] it was 8.2 µM; in [1], 6.5 µM; in data set [9], above 1000 µM; in [11], 0.032 µM; in data set [2], 8 µM. For the same compound, the selectivity ratio in data set [13] was above 150.

Regarding `CN(O)C(=O)CSC(c1ccccc1)P(=O)(O)O` (racemic), the MIC in [5], in data set [6], in data set [10], in [12], in data set [14] and in data set [15] was above 100 µM each time. For the same compound, the minimum inhibitory concentration (MIC) in [16] and in [17] was above 100 µM each time. Further, the IC50 is 0.19 µM in data set [1], above 1000 µM in data set [9] and 0.26 µM in data set [2]. Also, in data set [18], the Papp was determined as 0.14 ×10⁻⁶ cm/s. In addition, the selectivity ratio in data set [13] was above 37000. Moreover, in data set [19], the Stability is recorded as above 95%.

In the case of `CN(O)C(=O)CS[C@@H](c1ccccc1)P(=O)(O)O`, the values for the IC50 in [1] and in data set [2] were 0.087 µM and 0.14 µM, respectively. Moreover, the inhibition result in [3] and in data set [4] was “Active” throughout.
